Experimental data reported in ChEMBL document CHEMBL3822447, “4-(1,2-diarylbut-1-en-1-yl)isobutyranilide derivatives as inhibitors of topoisomerase II” (2016).
Activity calls are given as the source filed them. The calls are words filed in the database; no cut-off is given here.

What was measured:
[1] = Cytotoxicity against human OVCAR5 cells assessed as cell growth inhibition after 72 hrs by MTS assay; assay type: functional; settings: OVCAR-5, 72 h
Procedure, shortened: (§1)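 Cells grown in RPMI1640 with 10% FBS and 2 mM glutamine at 37°C, 5% CO2; plated at 15 000 cells/mL, treated with compounds 72 h after plating, and survival read by MTS after a further 72 h; dose-response curves plotted.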

HeLa [2] = assay: Cytotoxicity against human HeLa cells assessed as cell growth inhibition after 72 hrs by trypan blue assay; assay type: functional
Procedure, shortened: (§2)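 HeLa (F-12 HAM) and MCF-7 (DMEM) kept in medium with 10% heat-inactivated FCS plus antibiotics; 4-5×10^4 cells/well seeded, compounds added after 24 h at various concentrations, then 72 h more. Viable cells counted by trypan blue; GI50 is the concentration giving 50% fewer cells than control. Mean ± SD from at least three independent experiments.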

MCF7 = assay: Cytotoxicity against human MCF7 cells assessed as cell growth inhibition after 72 hrs by trypan blue assay; assay type: functional; settings: MCF7, 72 h; procedure, shortened: as §2
A2780 = assay: Cytotoxicity against human A2780 cells assessed as cell growth inhibition after 72 hrs by MTS assay; assay type: functional; settings: A2780, 72 h; procedure, shortened: as §1
[3] = molecular target: DNA topoisomerase 2-alpha (Homo sapiens) (UniProt P11388); assay: Poisoning activity at human recombinant topoisomerase 2 alpha using supercoiled pBR322 plasmid DNA as substrate assessed as stabilization of covalent DNA-enzyme complex at 50 uM after 60 mins by electrophoretic analysis
Procedure, shortened: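 Cleavage assay: 0.25 µg supercoiled pBR322 with 10 U human recombinant topoisomerase IIα and compound, 60 min at 37°C. Stopped with SDS buffer and 50 µg/mL proteinase K for 30 min at 37°C, then resolved on 1% agarose containing 0.5 µg/mL ethidium bromide in TBE, with UV imaging.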

HeLa [4] = assay: Induction of mitochondrial membrane depolarization in human HeLa cells at 25 uM after 28 hrs by JC-1 staining-based flow cytometric analysis (reference value: 4%); assay type: functional
Procedure, shortened: (§3)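 HeLa cells (2.0 x 10^5) seeded, compound added after 24 h, then incubated 28 h. Cells loaded with JC-1 working solution for 30 min at 37°C, washed twice and read in assay buffer by flow cytometry. Loss of red aggregate fluorescence scored as depolarized (JC-1 monomer) cells.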

[5] = molecular target: DNA topoisomerase 2-alpha (Homo sapiens) (UniProt P11388); assay: Inhibition of human recombinant topoisomerase 2 alpha-mediated relaxation of supercoiled pBR322 plasmid DNA at 10 to 50 uM after 60 mins by electrophoretic analysis
Procedure, shortened: (§4)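 Relaxation assay: 0.25 µg supercoiled pBR322 incubated with 1U human recombinant topoisomerase IIα and compound for 60 min at 37°C; m-AMSA reference at 10 µM. Stopped with SDS stop buffer plus 50 µg/mL proteinase K for 30 min at 37°C, run on 1% agarose, then stained with 1 µg/mL ethidium bromide in TAE.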

HeLa [6] = assay: Induction of apoptosis in human HeLa cells assessed as late apoptotic cells at 50 uM after 28 hrs by annexin V/FITC/propidium iodide staining-based flow cytometry (reference value: 1.2%); assay type: functional
HeLa [7] = assay: Induction of apoptosis in human HeLa cells assessed as early apoptotic cells at 50 uM after 28 hrs by annexin V/FITC/propidium iodide staining-based flow cytometry (reference value: 2.6%); assay type: functional
HeLa [8] = assay: Induction of apoptosis in human HeLa cells assessed as viable cells at 50 uM after 28 hrs by annexin V/FITC/propidium iodide staining-based flow cytometry (reference value: 95.3%); assay type: functional; settings: read-out: Activity
HeLa [9] = assay: Induction of apoptosis in human HeLa cells assessed as dead cells at 50 uM after 28 hrs by annexin V/FITC/propidium iodide staining-based flow cytometry (reference value: 1%); assay type: functional
Procedure, shortened: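 HeLa cells (2.0 x 10^5 per plate) seeded, grown 24 h in F-12 [HAM] with 10% heat-inactivated fetal calf serum, then exposed to test agent in complete medium for 28 h at 37 °C, 5% CO2. Cells were resuspended at 10^6 cells/mL in binding buffer and stained with annexin V-FITC plus propidium iodide for 15 min in the dark at room temperature. Read by flow cytometry.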

HeLa [10] = assay: Induction of mitochondrial membrane depolarization in human HeLa cells after 28 hrs by JC-1 staining-based flow cytometric analysis; assay type: functional, cell-based; procedure, shortened: as §3
[11] = molecular target: T1, DNA topoisomerase 1 (Homo sapiens) (UniProt P11387); assay: Inhibition of human recombinant topoisomerase 1-mediated relaxation of supercoiled pBR322 plasmid DNA at 100 uM after 60 mins by electrophoretic analysis
T1 sequence (whole entry): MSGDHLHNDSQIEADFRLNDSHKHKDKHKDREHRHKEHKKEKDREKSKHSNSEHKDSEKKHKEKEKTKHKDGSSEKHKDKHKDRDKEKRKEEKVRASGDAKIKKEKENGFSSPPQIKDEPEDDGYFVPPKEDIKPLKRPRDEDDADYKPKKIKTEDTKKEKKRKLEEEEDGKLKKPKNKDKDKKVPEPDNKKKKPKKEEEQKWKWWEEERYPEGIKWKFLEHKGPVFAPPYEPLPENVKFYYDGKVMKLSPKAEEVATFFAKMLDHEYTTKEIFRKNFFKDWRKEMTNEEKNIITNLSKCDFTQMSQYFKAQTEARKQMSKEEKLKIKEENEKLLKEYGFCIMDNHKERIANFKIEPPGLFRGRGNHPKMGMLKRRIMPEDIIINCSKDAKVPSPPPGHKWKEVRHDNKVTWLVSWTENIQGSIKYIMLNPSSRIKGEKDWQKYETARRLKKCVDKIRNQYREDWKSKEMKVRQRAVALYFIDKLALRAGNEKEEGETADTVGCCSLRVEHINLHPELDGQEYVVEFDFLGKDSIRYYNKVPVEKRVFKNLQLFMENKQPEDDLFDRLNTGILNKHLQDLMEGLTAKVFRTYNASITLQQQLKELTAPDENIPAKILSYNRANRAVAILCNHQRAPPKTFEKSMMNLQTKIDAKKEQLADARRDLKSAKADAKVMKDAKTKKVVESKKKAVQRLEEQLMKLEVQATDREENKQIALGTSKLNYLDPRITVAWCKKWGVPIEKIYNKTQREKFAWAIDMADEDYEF
Procedure, shortened: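 Relaxation assay: 0.25 µg supercoiled pBR322 incubated with 2U human recombinant topoisomerase I and compound for 60 min at 37°C. Stopped with SDS stop buffer plus 50 µg/mL proteinase K for 30 min at 37°C, run on 1% agarose at room temperature, then stained with 1 µg/mL ethidium bromide in TAE.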

HeLa [12] = assay: Induction of mitochondrial membrane depolarization in human HeLa cells at 10 uM after 28 hrs by JC-1 staining-based flow cytometric analysis (reference value: 4%); assay type: functional; procedure, shortened: as §3
HeLa [13] = assay: Induction of mitochondrial membrane depolarization in human HeLa cells at 15 uM after 28 hrs by JC-1 staining-based flow cytometric analysis (reference value: 4%); assay type: functional; procedure, shortened: as §3
[14] = molecular target: DNA topoisomerase 2-alpha (Homo sapiens) (UniProt P11388); assay: Inhibition of human recombinant topoisomerase 2 alpha-mediated relaxation of supercoiled pBR322 plasmid DNA at 50 uM after 60 mins by electrophoretic analysis; procedure, shortened: as §4
[15] = molecular target: DNA topoisomerase 2-alpha (Homo sapiens) (UniProt P11388); assay: Inhibition of human recombinant topoisomerase 2 alpha-mediated relaxation of supercoiled pBR322 plasmid DNA at 50 to 100 uM after 60 mins by electrophoretic analysis; procedure, shortened: as §4

DNA topoisomerase 2-alpha (Homo sapiens), sequence (P11388 whole entry): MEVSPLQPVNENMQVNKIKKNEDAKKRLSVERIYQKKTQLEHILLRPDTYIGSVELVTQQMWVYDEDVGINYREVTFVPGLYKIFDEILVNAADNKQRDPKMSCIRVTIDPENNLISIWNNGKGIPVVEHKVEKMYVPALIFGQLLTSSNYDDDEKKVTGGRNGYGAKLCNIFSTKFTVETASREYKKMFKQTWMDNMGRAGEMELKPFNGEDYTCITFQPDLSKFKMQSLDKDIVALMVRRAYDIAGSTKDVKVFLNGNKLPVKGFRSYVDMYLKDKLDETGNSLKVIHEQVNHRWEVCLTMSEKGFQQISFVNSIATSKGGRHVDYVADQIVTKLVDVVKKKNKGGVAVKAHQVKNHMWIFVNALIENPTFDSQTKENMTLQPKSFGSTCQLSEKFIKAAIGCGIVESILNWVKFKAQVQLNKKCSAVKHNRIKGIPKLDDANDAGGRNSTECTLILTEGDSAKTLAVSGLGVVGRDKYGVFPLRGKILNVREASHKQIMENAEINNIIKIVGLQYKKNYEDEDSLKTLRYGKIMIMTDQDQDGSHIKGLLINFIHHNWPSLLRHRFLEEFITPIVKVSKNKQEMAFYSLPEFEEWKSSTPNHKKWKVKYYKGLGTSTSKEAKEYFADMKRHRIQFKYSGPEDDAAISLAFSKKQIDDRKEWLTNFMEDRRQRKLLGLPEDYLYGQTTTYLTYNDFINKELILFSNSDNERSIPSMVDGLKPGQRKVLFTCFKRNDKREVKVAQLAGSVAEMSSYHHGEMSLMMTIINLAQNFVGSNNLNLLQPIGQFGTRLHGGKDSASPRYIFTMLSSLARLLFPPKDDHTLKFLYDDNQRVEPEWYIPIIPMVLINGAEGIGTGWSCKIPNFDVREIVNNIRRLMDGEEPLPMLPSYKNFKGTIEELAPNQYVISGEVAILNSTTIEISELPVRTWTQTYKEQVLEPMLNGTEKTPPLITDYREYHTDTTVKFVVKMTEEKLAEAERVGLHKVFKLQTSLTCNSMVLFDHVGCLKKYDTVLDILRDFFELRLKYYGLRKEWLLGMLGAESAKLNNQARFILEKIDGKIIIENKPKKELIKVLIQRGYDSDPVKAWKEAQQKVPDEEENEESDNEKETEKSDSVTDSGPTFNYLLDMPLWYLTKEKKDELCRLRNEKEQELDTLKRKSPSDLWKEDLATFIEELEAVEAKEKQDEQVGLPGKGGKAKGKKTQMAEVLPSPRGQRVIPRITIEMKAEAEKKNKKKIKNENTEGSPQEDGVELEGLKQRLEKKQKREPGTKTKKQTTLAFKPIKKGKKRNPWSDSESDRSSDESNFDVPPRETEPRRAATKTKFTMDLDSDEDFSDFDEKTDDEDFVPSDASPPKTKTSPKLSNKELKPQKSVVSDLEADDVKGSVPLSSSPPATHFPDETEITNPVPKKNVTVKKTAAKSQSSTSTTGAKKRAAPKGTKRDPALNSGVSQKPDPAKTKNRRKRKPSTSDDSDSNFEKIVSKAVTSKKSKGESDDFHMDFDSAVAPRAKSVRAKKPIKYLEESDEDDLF

Structure (SMILES) | GI50 [1] [µM] | GI50 (HeLa [2]) [µM] | GI50 (MCF7) [µM] | GI50 (A2780) [µM] | also measured
CC/C(=C(\c1ccc(O)cc1)c1ccc(NC(=O)C(C)C)cc1)c1ccc(Cl)cc1Cl | 28.8 | 8.7 | 12.5 | 15.7 | –
CC/C(=C(\c1ccc(NC(=O)C(C)C)cc1)c1ccc(OC)cc1)c1ccc(O)cc1 | 23.6 | 3.7 | 9 | 5.7 | –
CC/C(=C(\c1ccc(NC(=O)C(C)C)cc1)c1ccc(OC)cc1)c1ccc(OCc2ccccc2)cc1 | > 50 | > 30 | > 30 | > 50 | –
CC/C(=C(/c1ccc(NC(=O)C(C)C)cc1)c1ccc(OC)cc1)c1ccccc1 | > 50 | > 30 | > 30 | > 50 | –
CC/C(=C(/c1ccccc1)c1ccc(NC(=O)C(C)C)cc1)c1ccc(Cl)cc1Cl | > 50 | 8.2 | 17.5 | > 50 | –
CC/C(=C(\c1ccccc1)c1ccc(NC(=O)C(C)C)cc1)c1ccc(Cl)cc1Cl | > 50 | 3.3 | 8.3 | 8.4 | Activity [3]: Active
CC/C(=C(/c1ccc(NC(=O)C(C)C)cc1)c1ccc(OC)cc1)c1ccc(Cl)cc1Cl | > 50 | 2.2 | 6.6 | 3.8 | Activity (HeLa [4]): 80.3%; inhibition [5]: Active; Activity (HeLa [6]): 21.8%; Activity (HeLa [7]): 44.4%; viability at 50 µM (HeLa [8]): 31.7%; Activity (HeLa [9]): 2.1%; Activity (HeLa [10]): Dose-dependent effect; inhibition [11]: inactive; Activity [3]: Active; Activity (HeLa [12]): 51.8%; Activity (HeLa [13]): 75.7%
CC/C(=C(/c1ccc(O)cc1)c1ccc(NC(=O)C(C)C)cc1)c1ccccc1 | > 50 | 9.9 | 16.4 | 32.6 | –
CC/C(=C(\c1ccc(NC(=O)C(C)C)cc1)c1ccc(OC)cc1)c1ccc(Cl)cc1Cl | > 50 | 5.5 | 13.2 | 8.2 | –
CC/C(=C(/c1ccccc1)c1ccc(NC(=O)C(C)C)cc1)c1ccc(O)cc1 | 12.1 | 5.1 | 8.5 | 4.6 | inhibition [14]: Active
CC/C(=C(\c1ccc(O)cc1)c1ccc(NC(=O)C(C)C)cc1)c1ccccc1 | 42 | 9.9 | 14.7 | 34 | –
CC/C(=C(\c1ccccc1)c1ccc(NC(=O)C(C)C)cc1)c1ccccc1 | > 50 | > 30 | > 30 | > 50 | –
CC/C(=C(\c1ccccc1)c1ccc(N)cc1)c1ccccc1 | > 50 | > 30 | > 30 | > 50 | –
CC/C(=C(\c1ccccc1)c1ccc(OCCN(C)C)cc1)c1ccccc1 [TAMOXIFEN] | 32 | 12 | 6.5 | 30.3 | Activity (HeLa [4]): 26.2%; Activity (HeLa [6]): 28%; Activity (HeLa [7]): 29.9%; viability at 50 µM (HeLa [8]): 39.4%; Activity (HeLa [9]): 2.7%; Activity (HeLa [10]): Dose-dependent effect; Activity (HeLa [12]): 3.9%; inhibition [15]: inactive
CC/C(=C(\c1ccccc1)c1ccc(NC(=O)C(C)C)cc1)c1ccc(O)cc1 | 8.7 | 3.8 | 8.1 | 3.7 | –
CC/C(=C(/c1ccccc1)c1ccc(NC(=O)C(C)C)cc1)c1ccccc1 | > 50 | 28.1 | > 30 | 31.6 | –
CC/C(=C(/c1ccc(O)cc1)c1ccc(NC(=O)C(C)C)cc1)c1ccc(Cl)cc1Cl | 32.3 | 20.3 | 26.6 | 28.1 | –
CC/C(=C(/c1ccc(NC(=O)C(C)C)cc1)c1ccc(OC)cc1)c1ccc(O)cc1 | 29.3 | 5.8 | 13.6 | 13.6 | inhibition [14]: Active
CC/C(=C(\c1ccccc1)c1ccc(NC(=O)C(C)C)cc1)c1ccc(OCc2ccccc2)cc1 | > 50 | 10.2 | > 30 | 8.8 | –
CC/C(=C(\c1ccc(NC(=O)C(C)C)cc1)c1ccc(OC)cc1)c1ccccc1 | > 50 | 10.1 | 27.9 | 17.4 | –
CC/C(=C(/c1ccc(NC(=O)C(C)C)cc1)c1ccc(OC)cc1)c1ccc(OCc2ccccc2)cc1 | > 50 | 4.2 | 29 | > 50 | –
CC/C(=C(/c1ccccc1)c1ccc(NC(=O)C(C)C)cc1)c1ccc(OCc2ccccc2)cc1 | > 50 | > 30 | > 30 | > 50 | –
